Consider 27 variants from the RNAGym collection of RNA variant scans (doi:10.1101/gad.245936.114).

Fewer inactive variants are shown than the library holds.

B1: tRNA (parent)
chain: CUCUCGGUAGCCAAGUUGGUUUAAGGCGCAAGACUUUAAUUUAUCACUACGAAAUCUUGAGAUCGGGCGUUCGACUCGCCCCCGGGAGAUUUUUUCCUCGAGCAA

The variants in this data set derive from B1. Put plainly: nonsense suppression (GFP-seq) (ratio to wild type); higher = more function; SUP4oc tRNA, yeast GFP reporter sort-seq. In outline:
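Raffinose/galactose medium with 80 mg/L adenine was used to grow yeast carrying genome-integrated tRNA variants (~3% random-mutation library), RFP, and a galactose-driven GFP ochre reporter. Cells went into GFP/RFP bins, which were Illumina-sequenced, and variants with ≥100 reads and ≥30 cells were scored. Nonsense suppression (GFPSEQ) is the per-bin median GFP/RFP weighted by estimated cell share and expressed relative to the unmutated parent tRNA.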
Turning to CUUUCGGUAGCCAAGAUGGUUUAAGGCGCAAGACUUUAAUUUAUCACUACGAAAUCUUGAGAUCGGGCGUUCGACUCGCCCCCGGGAGAUUUUUUCCUCGAGCAA, the nonsense suppression was determined as 0.16. In the case of CUUUCGGUAGCCAAGGUGGUUUAAGGCGCAAGACUUUAAUUUAUCACUACGAAAUCUUGAGAUCGGGCGUUCGACUCGCCCCCGGGAGAUUUUUUCCUCGAGCAA, the nonsense suppression came to 0.22. Then CUUCCGGUCGCCAAGUUGGUUUAAGGCGCAAGACUUUAAUUUAUCACUACGAAAUCUUGAGAUCGGGCGUUCGACUCGCCCCCGGGAGAUUUUUUCCUCGAGCAA, with 1.11; and CUUUCGGUAGCCAAGUUGGUUUAAGGCGCAAGACUUUAAUUUAUCACUACGAAAUCUUGAGAUCGGGCGUUCAACUCGCCCCCGGGAGAUUUUUUCCUCGAGCAA, with 0.0656. As for CUUUCGGGAGCCAAGUUGGUUUAAGGCGCAAGACUUUAAUUUAUCACUACGAAAUCUGGAGAUCGGGCGUUCGACUCGCACGCGGCAGAUUUUUUCCUCGAGCAA, the nonsense suppression was ≤ 0.026. Under CUUUCGGUAGCCAAGUUGGUUUAAGGCGCAAGACUUUAAUUUAUCACUACGAAAUCUUGAGAUCGGGCGUUCGACUCGCCCCCGAGAGAUUUUUUCCUCGAGCAA stands 0.528; under CUUUCGGUAGCCAAGUUGGGUUAAGGCGCAAGACUUUAAUUUAUCACUACGAAAUCUUGAGAUCGGGCGUUCGACUCGCCCCCGAGAGAUUUUUUCCUCGAGCAA, 0.214. Then CUUUCGGUAGCCAAGUAGGUUUAAGGCGCAAGACUUUAAUUUAUCACUACGAAAUCUUGAGAUCGGGCGUUCGACUCGCCCCCGGGAGAUUUUUUCCUCGAGCAA, with 0.194; and CUUCGGUAGCCAAAGUAGGUUUAAGGCGCAAGACUUUAAUUUAUCACUACGAAAUCAUGAGAUCGGGCGUUCGACUCGCCCCCGGGAGAUUUUUUCCUCGAGCAA, with ≤ 0.026; and CUUUCGGUAGCCAAGUUGGAUUAAGACGCAAGACUUUAAUUUAUCACUACGAAAUCUUGAGAUCGGGCGUUCGACUCGCCCCCGGGAGAUUUUUUCCUCGAGCAA, with ≤ 0.026.

CUUUCGGUAGCCAAGUUGGUCUAAGGCGCAAGACUUUAAUUUAUCACUACGAAAUCUUGAAAUCGGGCGUUCGACUCGCCCCCGGGAGAUUUUUUCCUCGAGCAA: the nonsense suppression came out at 0.206.

For CUUUCGGUAGCCAAGUUGGUUUAAGCCACAAGACUUUAAUUUAUCACUACGAAAUCUUGAGAUCGGGCGUUCGACUCGCCCCCGGGAGAUUUUUUCCUCGAGCAA, the nonsense suppression was ≤ 0.026. As to CUUUCGGUAGCCAAGUUGGUUUAAGGCGCAAAACUUUAAUUUAUCACUACGAAAUCUUGAGAUCGGUCCUUCGACUCGCCCCCGGGAGAUUUUUUCCUCGAGCAA, the nonsense suppression was ≤ 0.026. In the case of CUUCCGGUAGCCAAGUUGGUUUAAGGCGCAAGACUUUAAUUUAUCACUACGAAAUCUUGAGAUCGGGCGUUCGACUCGCCCCCGGGAGAUUUUUUCCUCGAGCAA, the nonsense suppression is 0.859.

For CUUUCGGUACCCAAGUGGGUUAAACGCGCAAGACUUUAAUUUAUCACUACGAAAUCUUGAGAUCGGGCGUUCGACUCGCCCCCGGGAGAUUUUUUCCUCGAGCAA, the nonsense suppression was ≤ 0.026. Take CUUUCGGUAGCCAAGUUGGUGUAAGGCGCAAGACUUUAAUUUAUCACUACGAAAUCUUGAGAUCGGGCGUUCGACUCGCCCCCGCGAGAUUUUUUCCUCGAGCAA: the nonsense suppression came out at 0.417. Under CUUUCGGUAGCCAAGUUGGUUUAAGGCGCAAGACUUUAAUUUAUCACUACGAAAUCUUGAGAUCGGGCGUUCGACUCACCCCCGGGAGAUUUUUUCCUCGAGCAA stands 0.0608. Under CUUUCGGUAGCCAAGUUGGUUUAAGGCGCAAGACUUUAAUUUAUCACUACGAAAUCUUGACAUCGGGCGUUCGACUCGCCCCCGGGAGAUUUUUUCCUCGAGCAA stands 0.164; under CUUUCGGUAGCCAAGUUGGUUUAAGGCGCAAGACUUUAAUUUAUCACUACGAAAUCUUGAAAUCGGGCGUUCGACUCGCCCCCGGGAGAUUUUUUCCUCGAGCAA, 0.198.

With CUUUCGGUAGCCAAGUUGGUUUAAGGCGCAAGACUUUAAUUUAUCACUACGAAAUCUUGAGAUCGCGCGUUCGACUCGCCCCCGGGAGAUUUUUUCCUCGAGCAA, the nonsense suppression stood at 0.0288. Under CUUUCGGCAGCCAAGUUGGUUUAAGGCGCAAGACUUUAAUUUAUCACUACGAAAUCUUGAGAUCGGGCGUUCGACUCGCCCCCGGGAGAUUUUUUCCUCGAGCAA stands 0.0916.

CUUUCGGUAGCCAAGUUGGUUUAAGGCGCAAGACUUUAAUUUAUCACUACGAAAUCUUGAGAUCGGGCGUUCGACUCCCCCCCGGGAGUUUUUUUCCUCGAGCAA: the nonsense suppression was ≤ 0.026.

With CUUUCGGUAGCCAAGUUGGUGUAAGGCGCAAGACUUUAAUUUAUCACUACGAAAUCUUGAGAUCGGGCGUUCGACUCGCCCCCGGGAGAUUUUUUCCUCGAGCAA, the nonsense suppression amounted to 0.137. Under CUUUCGGUAGCCAAGUUGGUAUAAGGCGCAAGACUUUAAUUUAUCACUACGAAAUCUUGAGAUCGGGCGUUCGACUCGCCCCCGGGAGAUUUUUUCCUCGAGCAA stands 0.196. In the case of CUUUCGGUAGCCAAGUUGGUUUAAGGCGCAAGACUUUAAUUUAUCACUACGAAAUCUUGAGAUCGGGCGUUCGACUCGCCCCCGGAAGAUUUUUUCCUCGAGCAA, the nonsense suppression amounted to 1.07. Under CUUUCGGGAGCCAAGUUGGUUUAAGGCGCAAGACUUUAAUUUAUCACUACGAAUUCUGGAGAUCGGGCGUUCGACUCGCCCCUGGGAGAUUUUUUCCUCGAGCAA stands ≤ 0.026; under CUUUCGGUAGCCAAGUUGGGUUAAGGCGCAAGACUUUAAUUUAUCACUACGAAAUCUUGAGAUCGGGCGUUCGACUCGCCCCCGGGAGAUUUUUUCCUCGAGCAA, 0.194.
